Reference: ChEMBL document CHEMBL1154198, “Chemical genetics of Plasmodium falciparum” (Nature, 2010)

Assays:
Leishmania major = assay: ST_JUDE: Cytotoxicity using Alamar Blue to measure viability of Leishmania major; assay type: functional, organism-based
Method in brief: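 L. major promastigotes; drug susceptibility read with Alamar Blue.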

[1] = ST_JUDE: Cytotoxicity using luciferase to measure ATP as an indicator of the viability of human Burkitt''s lymphoma lymphoblast cells (Raji); assay type: toxicity, cell-based
Trypanosoma brucei = assay: ST_JUDE: Cytotoxicity using luciferase to measure ATP as an indicator of the viability of Trypanosoma brucei; assay type: functional, organism-based
Plasmodium falciparum [2] = assay: ST_JUDE: Cytotoxicity against Plasmodium falciparum K1; assay type: functional, organism-based
Method in brief: (§1)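 Asexual P. falciparum grown in human erythrocytes, exposed to compounds for 72 h, and growth read as the DNA quantity in treated versus control cultures. Dose-response run at 12 concentrations from 10 μM to 5 nM.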

Plasmodium falciparum [3] = assay: ST_JUDE: Cytotoxicity against Plasmodium falciparum SB-A6; assay type: functional, organism-based
[4] = ST_JUDE: Cytotoxicity using luciferase to measure ATP as an indicator of the viability of human epithelial embryonic kidney cells (HEK293); assay type: toxicity, cell-based
[5] = ST_JUDE: Cytotoxicity using luciferase to measure ATP as an indicator of the viability of human foreskin fibroblast cells (BJ); assay type: toxicity, cell-based
[6] = ST_JUDE: Cytotoxicity using luciferase to measure ATP as an indicator of the viability of human epithelial hepatocellular carcinoma cells (HepG2); assay type: toxicity, cell-based
Plasmodium falciparum [7] = assay: ST_JUDE: Cytotoxicity against Plasmodium falciparum V1/S; assay type: functional, organism-based
Plasmodium falciparum [8] = assay: ST_JUDE: Plasmodium falciparum 3D7 EC50 (uM) as measured by SYBR green dye; assay type: functional, organism-based
Toxoplasma gondii = assay: ST_JUDE: Growth inhibition of to Toxoplasma gondii, in human U-2OS cells, as measured by luciferase.; assay type: functional, organism-based; settings: RH, U2OS
Method in brief: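 T. gondii parasites engineered to express luciferase; drug sensitivity read by luminescence.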

Plasmodium falciparum [9] = assay: ST_JUDE: Plasmodium falciparum K1 EC50 (uM) as measured by SYBR green dye; assay type: functional, organism-based
Plasmodium falciparum [10] = assay: ST_JUDE: Cytotoxicity against Plasmodium falciparum 3D7; assay type: functional, organism-based; method in brief: as §1
Plasmodium falciparum [11] = assay: ST_JUDE: Cytotoxicity against Plasmodium falciparum Dd2; assay type: functional, organism-based
Plasmodium falciparum [12] = assay: ST_JUDE: Cytotoxicity against Plasmodium falciparum W2; assay type: functional, organism-based
Plasmodium falciparum [13] = assay: ST_JUDE: Cytotoxicity against Plasmodium falciparum D10 transfected with yeast DHOD; assay type: functional, organism-based

EC50 (Plasmodium falciparum [8]) | EC50 (Plasmodium falciparum [9]) | SMILES | EC50 (Leishmania major) | EC50 [1] | EC50 (Trypanosoma brucei) | EC50 (Plasmodium falciparum [2]) | EC50 (Plasmodium falciparum [3]) | EC50 [4] | EC50 [5] | EC50 [6] | EC50 (Plasmodium falciparum [7]) | EC50 (Toxoplasma gondii) | EC50 (Plasmodium falciparum [10]) | EC50 (Plasmodium falciparum [11]) | EC50 (Plasmodium falciparum [12]) | EC50 (Plasmodium falciparum [13])
> 15000 nM | 704 nM | CC[n+]1ccccc1C=Cc1ccc(N(C)C)cc1 | > 19400 nM | 3860 nM | 14300 nM | 1140 nM | 1920 nM | > 45300 nM | > 45300 nM | > 45300 nM | 1980 nM | > 24800 nM | 1080 nM | 1820 nM | > 11600 nM | 1470 nM
388 nM | 172 nM | OC(CNC1CCCCC1)Cn1c2ccc(Cl)cc2c2cc(Cl)ccc21 (stereo not given) | > 16600 nM | > 38800 nM | 1970 nM | 348 nM | 1050 nM | > 38800 nM | > 38800 nM | 17200 nM | 974 nM | > 21300 nM | 1390 nM | 132 nM | 177 nM | 916 nM
1260 nM | 715 nM | CCCCCCn1c(=N)n(CC(O)COc2ccccc2C)c2ccccc21 (stereo not given) | > 23400 nM | 12600 nM | 3730 nM | 1430 nM | 4670 nM | 20300 nM | 16800 nM | 6980 nM | 2090 nM | 13900 nM | 2200 nM | 1110 nM | 1290 nM | 6570 nM
843 nM | 1670 nM | COC(=O)C1=CNC=C(C(=O)OC)C1c1ccc(Cl)c(Cl)c1 | > 19600 nM | > 45800 nM | 17100 nM | 1360 nM | > 11800 nM | > 45800 nM | > 45800 nM | > 45800 nM | 1780 nM | > 25100 nM | 772 nM | 780 nM | 900 nM | > 11800 nM
1120 nM | 582 nM | CCOc1ccc2nc3cc(N)ccc3c(N)c2c1 | > 14000 nM | > 32600 nM | 7470 nM | 1730 nM | 2380 nM | > 32600 nM | 17900 nM | > 32600 nM | 2000 nM | > 17900 nM | 1940 nM | 294 nM | 758 nM | 2390 nM
28.2 nM | 21.6 nM | O=C1C(Nc2ccc(Br)cc2)=C(n2nnc3ccccc32)C(=O)c2ccccc21 | > 10600 nM | > 24800 nM | 1310 nM | 24.5 nM | 80.1 nM | > 24800 nM | > 24800 nM | > 24800 nM | 32.6 nM | > 13600 nM | 60.2 nM | 590 nM | > 6370 nM | 59.3 nM
1410 nM | 1420 nM | C[n+]1ccccc1/C=C/c1ccc([N+](=O)[O-])cc1 | > 14500 nM | > 33800 nM | > 32400 nM | 745 nM | 1080 nM | > 33800 nM | > 33800 nM | > 33800 nM | 858 nM | > 18500 nM | 804 nM | 1040 nM | 4230 nM | 899 nM
264 nM | 174 nM | Nc1ccc(-c2nc3cc(-c4ccc5[nH]c(-c6ccc(N)cc6)nc5c4)ccc3[nH]2)cc1 | > 16400 nM | > 38300 nM | 2520 nM | 201 nM | 108 nM | > 38300 nM | > 38300 nM | 8940 nM | 154 nM | > 21000 nM | 221 nM | 165 nM | 77.9 nM | 120 nM
1350 nM | 427 nM | CC(C)(C)c1cc(C2C(C#N)=C(N)OC3=C2C(=O)CCC3)cc(C(C)(C)C)c1O (stereo not given) | > 15500 nM | 3040 nM | 5460 nM | 1860 nM | 2530 nM | > 36200 nM | > 36200 nM | 3030 nM | 1520 nM | 1340 nM | 1850 nM | 2530 nM | 3440 nM | 2390 nM
1290 nM | 467 nM | CCOc1ccc(/C=C2\Oc3c(ccc(O)c3CN3CCCCC3)C2=O)cc1 | > 20200 nM | > 47100 nM | > 45200 nM | 500 nM | 3390 nM | > 47100 nM | > 47100 nM | > 47100 nM | 1180 nM | > 25800 nM | 1770 nM | 2140 nM | 1150 nM | 1850 nM
919 nM | 1320 nM | COc1ccc(C2CC(=O)C3=C(C2)NC(=O)CC3c2ccc(OC)c(OC)c2)cc1 (stereo not given) | > 19400 nM | > 45400 nM | > 43500 nM | 1510 nM | 2320 nM | > 45400 nM | > 45400 nM | > 45400 nM | > 11700 nM | > 24900 nM | 1240 nM | 1310 nM | 2210 nM | 1640 nM
60.4 nM | 138 nM | CCO/C(O)=C1\C(C)=NC2=C(C(=O)CC(c3ccc(OC)c(OC)c3)C2)C1c1ccccc1Cl (stereo not given) | > 19100 nM | > 44600 nM | 9640 nM | 91.3 nM | 56.1 nM | > 44600 nM | > 44600 nM | > 44600 nM | 118 nM | > 24400 nM | 70.2 nM | 60.8 nM | 16.5 nM | 57.3 nM
658 nM | 4090 nM | CC(C)(C)NC(=O)c1cn(C2CCCCC2)cc(C(=O)NC2CCN(Cc3ccccc3)C2)c1=O (stereo not given) | > 12300 nM | > 28700 nM | 19900 nM | 1980 nM | 704 nM | > 28700 nM | > 28700 nM | > 28700 nM | 4840 nM | > 15700 nM | 787 nM | 507 nM | 2140 nM | 1520 nM
1210 nM | 1110 nM | CCOc1ccccc1N1CCN(Cc2cc(Br)cc(OC)c2O)CC1 | > 15700 nM | > 36800 nM | > 35300 nM | 478 nM | 1140 nM | > 36800 nM | > 36800 nM | > 36800 nM | 643 nM | > 20100 nM | 1510 nM | 1170 nM | 2930 nM | 2420 nM
58.4 nM | 80.9 nM | CC(C)CN1C(=O)c2ccccc2C(C(=O)Nc2cccc(C#N)c2)C1c1cccs1 (stereo not given) | > 20100 nM | > 46800 nM | 3180 nM | 232 nM | 351 nM | > 46800 nM | > 46800 nM | > 46800 nM | 296 nM | > 25700 nM | 271 nM | 161 nM | 196 nM | 366 nM
